Data as given in ChEMBL document CHEMBL4257459, “Synergistic antifungal effect of cyclized chalcone derivatives and fluconazole against Candida albicans” (2017).
Converted amounts (≈) assume the structure as drawn.

Tests used:
Candida albicans [1] = test: Antifungal activity against fluconazole resistant Candida albicans 167-2 by CLSI protocol based broth microdilution method; format: functional
In short: (§1)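 Broth microdilution per CLSI M27-A3 against clinical C. albicans isolates. Strains sub-cultured at least twice on Tryptone Soya Agar, 37 °C, 48 h. Compounds dissolved in DMSO at 2000 μg mL–1 stock. Fluconazole positive control, plus culture, media and vehicle controls. Run in duplicate; MIC in μg mL–1.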

Candida albicans [2] = test: Antifungal activity against fluconazole resistant Candida albicans A171 by CLSI protocol based broth microdilution method; format: functional; in short: as §1
Candida albicans [3] = test: Antifungal activity against fluconazole resistant Candida albicans 167-1 by CLSI protocol based broth microdilution method; format: functional; in short: as §1
Candida albicans [4] = test: Antifungal activity against fluconazole susceptible Candida albicans 002B1 by CLSI protocol based broth microdilution method; format: functional
In short: (§2)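 Clinical isolates and control strain subcultured at least twice on TSA, 37 °C, 48 h. MICs by CLSI M27-A3 broth microdilution; compounds dissolved in DMSO to 2000 μg mL–1 stock. Fluconazole positive control, culture, media and DMSO vehicle controls in each run. Duplicate experiments; MIC in μg mL–1.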

Candida albicans [5] = test: Antifungal activity against fluconazole susceptible Candida albicans 003gr by CLSI protocol based broth microdilution method; format: functional; in short: as §2
Candida albicans [6] = test: Antifungal activity against fluconazole susceptible Candida albicans 004gr by CLSI protocol based broth microdilution method; format: functional; in short: as §2
Candida albicans [7] = test: Antifungal activity against fluconazole susceptible Candida albicans 004B1 by CLSI protocol based broth microdilution method; format: functional; in short: as §2
Candida albicans [8] = test: Antifungal activity against fluconazole susceptible Candida albicans 0079gr by CLSI protocol based broth microdilution method; format: functional; in short: as §2
Candida albicans [9] = test: Antifungal activity against fluconazole susceptible Candida albicans 0072gr by CLSI protocol based broth microdilution method; format: functional; in short: as §2
Candida albicans [10] = test: Antifungal activity against Candida albicans ATCC 90028 by CLSI protocol based broth microdilution method; format: functional; in short: as §2
Candida albicans [11] = test: Antifungal activity against fluconazole resistant Candida albicans A171 in presence of fluconazole by CLSI protocol based broth microdilution method; format: functional
In short: (§3)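 Checkerboard-style combination with fluconazole at a 1 : 1 ratio, over concentrations 2–4 fold below each agent's MIC alone, by CLSI broth microdilution. Fractional inhibitory concentration index calculated and interpreted as synergy (<0.5), additive (0.5–1), indifferent or antagonistic.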

Candida albicans [12] = test: Antifungal activity against fluconazole resistant Candida albicans 167-1 in presence of fluconazole by CLSI protocol based broth microdilution method; format: functional; in short: as §3
Candida albicans [13] = test: Antifungal activity against fluconazole resistant Candida albicans 167-2 in presence of fluconazole by CLSI protocol based broth microdilution method; format: functional; in short: as §3
Candida albicans [14] = test: Antifungal activity against fluconazole susceptible Candida albicans 002B1 in presence of fluconazole by CLSI protocol based broth microdilution method; format: functional
Candida albicans [15] = test: Antifungal activity against fluconazole susceptible Candida albicans 003gr in presence of fluconazole by CLSI protocol based broth microdilution method; format: functional
Candida albicans [16] = test: Antifungal activity against fluconazole susceptible Candida albicans 004gr in presence of fluconazole by CLSI protocol based broth microdilution method; format: functional
Candida albicans [17] = test: Antifungal activity against fluconazole susceptible Candida albicans 004B1 in presence of fluconazole by CLSI protocol based broth microdilution method; format: functional
Candida albicans [18] = test: Antifungal activity against fluconazole susceptible Candida albicans 0079gr in presence of fluconazole by CLSI protocol based broth microdilution method; format: functional
Candida albicans [19] = test: Antifungal activity against fluconazole susceptible Candida albicans 0072gr in presence of fluconazole by CLSI protocol based broth microdilution method; format: functional
Candida albicans [20] = test: Antifungal activity against Candida albicans ATCC 90028 in presence of fluconazole by CLSI protocol based broth microdilution method; format: functional
Candida albicans [21] = test: Inhibition of ABC efflux pumps in fluconazole resistant Candida albicans A171 assessed as reduction in energy-dependent rhodamine 6G efflux in presence of 0.1 M glucose after 25 mins by fluorescence assay relative to control
In short: (§4)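 Cells grown in TSB at 37 °C for 8 h, washed, resuspended in glucose-free PBS at 1 × 10^8 cells. De-energized 45 min with 5 mM deoxyglucose plus 5 mM dinitrophenol. […] Washed, sampled 5–25 min, then 0.1 M glucose added. Absorbance 527 nm, R6G from standard curve.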

Candida albicans [22] = test: Inhibition of ABC efflux pumps in fluconazole resistant Candida albicans 167-1 assessed as reduction in energy-dependent rhodamine 6G efflux in presence of 0.1 M glucose after 25 mins […] relative to control
Candida albicans [23] = test: Inhibition of ABC efflux pumps in fluconazole resistant Candida albicans 167-2 assessed as reduction in energy-dependent rhodamine 6G efflux in presence of 0.1 M glucose after 25 mins […] relative to control
Candida albicans [24] = test: Inhibition of ABC efflux pumps in fluconazole susceptible Candida albicans 002B1 assessed as reduction in energy-dependent rhodamine 6G efflux in presence of 0.1 M glucose after 25 mins […] relative to control
Candida albicans [25] = test: Inhibition of ABC efflux pumps in fluconazole susceptible Candida albicans 003gr assessed as reduction in energy-dependent rhodamine 6G efflux in presence of 0.1 M glucose after 25 mins […] relative to control
Candida albicans [26] = test: Inhibition of ABC efflux pumps in fluconazole susceptible Candida albicans 004gr assessed as reduction in energy-dependent rhodamine 6G efflux in presence of 0.1 M glucose after 25 mins by fluorescence assay relative to control; in short: as §4
Candida albicans [27] = test: Inhibition of ABC efflux pumps in fluconazole susceptible Candida albicans 004B1 assessed as reduction in energy-dependent rhodamine 6G efflux in presence of 0.1 M glucose after 25 mins by fluorescence assay relative to control; in short: as §4
Candida albicans [28] = test: Inhibition of ABC efflux pumps in fluconazole susceptible Candida albicans 0079gr assessed as reduction in energy-dependent rhodamine 6G efflux in presence of 0.1 M glucose after 25 mins by fluorescence assay relative to control; in short: as §4
Candida albicans [29] = test: Inhibition of ABC efflux pumps in fluconazole susceptible Candida albicans 0072gr assessed as reduction in energy-dependent rhodamine 6G efflux in presence of 0.1 M glucose after 25 mins […] relative to control
Candida albicans [30] = test: Inhibition of ergosterol biosynthesis in fluconazole resistant Candida albicans A171 at 0.5 to 1 times MIC relative to control; format: functional
In short: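 Total sterols quantified by alcoholic KOH extraction in cells grown in 50 ml TSB with compounds at MIC and ½ MIC; untreated and 8 μg mL–1 fluconazole controls. Spectral scan; ergosterol content from A281.5 and A230 absorbances, dilution factor and pellet weight, correcting for 24(28) DHE.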

Candida albicans [31] = test: Inhibition of ergosterol biosynthesis in fluconazole susceptible Candida albicans ATCC 90028 at 0.5 to 1 times MIC relative to control; format: functional
In short: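 ATCC90028 grown in 50 ml TSB with MIC and ½ MIC of compound; untreated and 8 μg mL–1 fluconazole controls. Sterols extracted by alcoholic KOH method and spectrophotometrically scanned; ergosterol % calculated from A281.5 and A230 (E values 290 and 518) with dilution factor, per pellet weight.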

Candida albicans [32] = test: Down regulation of ERG11 gene expression in fluconazole resistant Candida albicans A171 at MIC after 2 hrs by qRT PCR analysis relative to control; format: functional
In short: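 Cells exposed 2 h to test agents at MIC. Total RNA isolated, cDNA synthesized, qPCR for ERG11 with ACT1 as endogenous control. Triplicate independent experiments, reported as mean ± standard deviation.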

Candida albicans [33] = test: Down regulation of ERG11 gene expression in fluconazole susceptible Candida albicans ATCC 90028 at MIC after 2 hrs by qRT PCR analysis relative to control; format: functional
In short: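 Cells exposed to compound at MIC for 2 h; total RNA isolated, cDNA synthesised, ERG11 measured by real-time qPCR with ACT1 as endogenous control. Triplicate independent experiments; mean ± standard deviation.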

Structure (SMILES)	MIC (Candida albicans [1]) [µg/mL]	MIC (Candida albicans [2]) [µg/mL]	MIC (Candida albicans [3]) [µg/mL]	MIC (Candida albicans [4]) [µg/mL]	MIC (Candida albicans [5]) [µg/mL]	MIC (Candida albicans [6]) [µg/mL]	MIC (Candida albicans [7]) [µg/mL]	MIC (Candida albicans [8]) [µg/mL]	MIC (Candida albicans [9]) [µg/mL]	MIC (Candida albicans [10]) [µg/mL]	fractional inhibitory concentration index (FICI) (Candida albicans [11])	fractional inhibitory concentration index (FICI) (Candida albicans [12])	fractional inhibitory concentration index (FICI) (Candida albicans [13])	fractional inhibitory concentration index (FICI) (Candida albicans [14])	fractional inhibitory concentration index (FICI) (Candida albicans [15])	fractional inhibitory concentration index (FICI) (Candida albicans [16])	fractional inhibitory concentration index (FICI) (Candida albicans [17])	fractional inhibitory concentration index (FICI) (Candida albicans [18])	fractional inhibitory concentration index (FICI) (Candida albicans [19])	fractional inhibitory concentration index (FICI) (Candida albicans [20])	other results
O=C(/C=C/c1ccc(/C=C/C(=O)c2ccccc2)cc1)c1ccccc1	16 to 31 (≈ 47.3 to 91.6 µM)	16 to 31 (≈ 47.3 to 91.6 µM)	16 to 31 (≈ 47.3 to 91.6 µM)	2 to 16 (≈ 5.91 to 47.3 µM)	2 to 16 (≈ 5.91 to 47.3 µM)	2 to 16 (≈ 5.91 to 47.3 µM)	2 to 16 (≈ 5.91 to 47.3 µM)	2 to 16 (≈ 5.91 to 47.3 µM)	2 to 16 (≈ 5.91 to 47.3 µM)	2 to 16 (≈ 5.91 to 47.3 µM)	0.266 - 0.27	0.266 - 0.27	0.266 - 0.27	0.31 - 1.5	0.31 - 1.5	0.31 - 1.5	0.31 - 1.5	0.31 - 1.5	0.31 - 1.5	0.31 - 1.5	inhibition (Candida albicans [21]): < 20%; inhibition (Candida albicans [22]): < 20%; inhibition (Candida albicans [23]): < 20%; inhibition (Candida albicans [24]): < 20%; inhibition (Candida albicans [25]): < 20%; inhibition (Candida albicans [26]): < 20%; inhibition (Candida albicans [27]): < 20%; inhibition (Candida albicans [28]): < 20%; inhibition (Candida albicans [29]): < 20%; inhibition (INH) (Candida albicans [30]): 49 - 94%; inhibition (INH) (Candida albicans [31]): 66 - 99%; fold change (FC) (Candida albicans [32]): 1.25 - 10; fold change (FC) (Candida albicans [33]): 1.5 - 13
c1ccc(C2=NOC(c3ccc(C4CC(c5ccccc5)=NO4)cc3)C2)cc1 (stereo unspecified)	8 to 16 (≈ 21.7 to 43.4 µM)	8 to 16 (≈ 21.7 to 43.4 µM)	8 to 16 (≈ 21.7 to 43.4 µM)	2 to 8 (≈ 5.43 to 21.7 µM)	2 to 8 (≈ 5.43 to 21.7 µM)	2 to 8 (≈ 5.43 to 21.7 µM)	2 to 8 (≈ 5.43 to 21.7 µM)	2 to 8 (≈ 5.43 to 21.7 µM)	2 to 8 (≈ 5.43 to 21.7 µM)	2 to 8 (≈ 5.43 to 21.7 µM)	0.532 - 1.02	0.532 - 1.02	0.532 - 1.02	0.37 - 0.75	0.37 - 0.75	0.37 - 0.75	0.37 - 0.75	0.37 - 0.75	0.37 - 0.75	0.37 - 0.75	inhibition (Candida albicans [21]): < 20%; inhibition (Candida albicans [22]): < 20%; inhibition (Candida albicans [23]): < 20%; inhibition (Candida albicans [24]): < 20%; inhibition (Candida albicans [25]): < 20%; inhibition (Candida albicans [26]): < 20%; inhibition (Candida albicans [27]): < 20%; inhibition (Candida albicans [28]): < 20%; inhibition (Candida albicans [29]): < 20%; inhibition (INH) (Candida albicans [30]): 49 - 94%; inhibition (INH) (Candida albicans [31]): 66 - 99%; fold change (FC) (Candida albicans [32]): 1.25 - 10; fold change (FC) (Candida albicans [33]): 1.5 - 13
